Compound activity as filed in PubChem BioAssay.
A selection: hits, their analogues and other compounds. The true share with any hit is near 2.3%.
TAAR1 ag: human TAAR1 agonism. Q96RJ0. CHO RD-HGA16 TAAR1, Fluo-8 calcium fluorescence; vehicle wells 0%, saturating PEA agonist 100%. activation, % at 3 µM. 360,000 tested, 0.99% active. AID 624467;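 active = activation above the mean activation of all test compounds in the run plus 3 SD, cut at about 38% in these data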
Target sequence (Q96RJ0 whole entry, looked up): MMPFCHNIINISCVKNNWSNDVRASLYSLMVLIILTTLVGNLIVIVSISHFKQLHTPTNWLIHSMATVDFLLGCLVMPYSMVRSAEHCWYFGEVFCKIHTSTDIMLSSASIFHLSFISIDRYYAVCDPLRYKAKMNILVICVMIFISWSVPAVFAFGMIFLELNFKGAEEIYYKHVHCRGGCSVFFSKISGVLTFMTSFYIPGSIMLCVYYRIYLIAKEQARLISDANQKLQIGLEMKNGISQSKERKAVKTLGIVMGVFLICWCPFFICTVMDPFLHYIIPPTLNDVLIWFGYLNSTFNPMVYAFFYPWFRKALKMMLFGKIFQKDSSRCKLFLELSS
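Assay system: CHO-derived RD-HGA16 cells with stable Gα16 and human TAAR1; timing: 17-24 h seeding, 75 min 37 °C dye, 30 min RT; read-out: % activation from peak over basal fluorescence ratio, DMSO-to-PEA scaled; measured by: kinetic Fluo-8 calcium fluorescence; benchmarks: low control DMSO, high control PEA (EC100); doses: 3 µM single concentration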
V1aR counter: V1a receptor agonism, counter-screen for OXTR agonists; P37288; CHO-V1R cells, Fluo-8 calcium fluorescence, agonist mode; 0% DMSO, 100% 3 nM vasopressin; activation, % at 3 µM; 320,000 tested, 0.25% active; AID 2797;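 active = activation above the mean activation of all tested compounds plus 3 SD, per screening run, cut at about 20% in these data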;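 note: signal is peak over basal fluorescence ratio across a 100 second FLIPR read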
OXTR potentiator: potentiates the human oxytocin receptor response; CHO-OTR cells, Fluo-8 calcium fluorescence, potentiator mode; 0% = oxytocin EC15, 100% = EC100; activation, % at 3 µM; 320,000 tested, 0.061% active; AID 2445;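 active = activation above that plate's cutoff, the mean activation of tested compounds plus 3 SD, cut at about 6.6% in these data, passing the limit was not always enough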;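 note: 100% uses oxytocin at 75 nM as the full agonist control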
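Material: human OTR in CHO cells. Compound: 3.0 µM, one dose. Timing: compound 6 min at room temperature before oxytocin, 100 s read. Evaluation: % activation of max/min ratio relative to oxytocin controls. Replication: single well per compound, singlicate. Signal: Fluo-8 calcium dye fluorescence.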
TAAR1 antag: human TAAR1 antagonism; Q96RJ0; CHO RD-HGA16 TAAR1, Fluo-8 calcium fluorescence, antagonist; inhibition, % at 3 µM; 360,000 tested, 1.5% active;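 active = inhibition above a per-plate cutoff, the mean inhibition of test compounds on that plate plus 3 SD, cut at about 49% in these data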;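 note: 0% = DMSO plus EC80 beta-PEA response and 100% = DMSO alone without agonist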
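Assay system: RD-HGA16 CHO cells with stable hTAAR1 and Gα16 / Reagent: EC80 β-phenethylamine stimulus / Doses: 3 µM, single point / Timing: dye loading 75 min at 37 °C, then 30 min room temperature / Measured by: Fluo-8 intracellular calcium dye fluorescence, real-time kinetic reads / Controls: vehicle wells and EC80 agonist wells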
OXTR agonist: activates the human oxytocin receptor; P30559; CHO-OTR cells, Fluo-8 calcium fluorescence; normalized: DMSO 0%, oxytocin 100%; activation, % at 3 µM; 320,000 tested, 0.32% active;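 active = activation above the mean of all tested compounds plus 3 SD, cutoff set per screening run, cut at about 20% in these data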;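 note: peak over basal fluorescence ratio from a 100 s FLIPR kinetic read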
TAAR1 ag conf: human TAAR1 agonism, confirmed; shares compounds with TAAR1 ag; CHO RD-HGA16 TAAR1, Fluo-8 calcium fluorescence; scaled: DMSO 0%, maximal phenethylamine 100%; activation, % at 3 µM; 2,400 tested, 82% active;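 active = activation above a cutoff set at the run's mean compound activation plus 3 SD, cut at about 39% in these data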
Ga16 nonsel ag: counter-screen for TAAR1 agonists: nonselective agonists in parental cells; shares compounds with TAAR1 ag; CHO-Ga16 parental, Fluo-8 calcium fluorescence; normalized to maximal ATP response, DMSO zero; activation, % at 3 µM; 2,400 tested, 50% active; AID 651787;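 active = activation above the run cutoff, the mean activation over all tested wells plus 3 SD, cut at about 12% in these data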;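 note: 0% = DMSO wells and 100% = maximal ATP response on the peak over basal ratio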
TAAR1 desens: TAAR1 response desensitization, agonist counter-screen; CHO RD-HGA16 hTAAR1, Fluo-8 calcium, beta-PEA response inhibition; shares compounds with TAAR1 ag; 2,400 tested, 46% active; inhibition, % at 3 µM;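 active = inhibition above the run cutoff, the mean inhibition of all test compounds plus 3 SD, cut at about 49% in these data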;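 note: beta-PEA stimulus applied at its EC80; loss of beta-PEA calcium signal after compound pretreatment read as receptor desensitization; 0% = DMSO with beta-PEA at EC80 and 100% = DMSO alone without agonist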
Ga16 antag count: nonselective Ga16 antagonist in TAAR1 agonist counter-screen | AID 651952 | CHO-Ga16 ATP-induced calcium, Fluo-8 fluorescence | shares compounds with TAAR1 ag | 2,400 tested, 39% active | inhibition, % at 3 µM;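 active = inhibition above the plate's mean compound inhibition plus 3 SD, computed per plate, cut at about 22% in these data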;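 note: 0% = EC80 ATP with DMSO and 100% = DMSO wells without ATP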
The depositor's hits bear a star; . = no result given.

SMILES	TAAR1 ag	V1aR counter	OXTR potentiator	TAAR1 antag	OXTR agonist	TAAR1 ag conf	Ga16 nonsel ag	TAAR1 desens	Ga16 antag count
COC(=O)[C@]12C[C@H](CC(=O)NCCc3ccccc3OC)C(=O)N(Cc3ccc4c(c3)OCO4)C1=C[C@H](C(C)(C)C)O[C@@H]2C	15	.	.	2	.	.	.	.	.
CC1(C)NC(=O)N(CC(=O)OCC(=O)NC(=O)c2ccccc2)C1=O	2	0	3	9	2	.	.	.	.
CC(NCC(O)COCCC12CC3CC(CC(C3)C1)C2)c1ccccc1 (stereo unspecified)	84*	5	-6	87*	9	70*	42*	77*	64*
NC(=Nc1ccccc1)Nc1ccccc1	87*	10	-25	79*	11	118*	83*	94*	67*
CCCc1ccc(-c2cc(C(=O)N3CCN(c4ccccn4)CC3)c3ccccc3n2)cc1	1	0	-11	15	0	.	.	.	.
COc1ccc([C@H]2CC(=O)C=C(c3cccc4c3sc3ccccc34)C2)cc1OC	4	1	-5	3	2	.	.	.	.
C/C=C(/C)C(=O)O[C@@H]1c2c(ccc3ccc(=O)oc23)OC(C)(C)[C@@H]1OC(C)=O	25	1	-7	29	-1	.	.	.	.
N#Cc1cc(C(=O)c2cc(F)ccc2O)cn(-c2nccs2)c1=O	105*	84*	-18	68*	135*	91*	112*	67*	74*
O=C(Nc1cccc(C(=O)Nc2ccc(Cl)cn2)c1)c1ccccc1	87*	1	-5	86*	-1	3	7	26	17
CC1CCCN(CCC(=O)c2ccccc2)C1 (stereo unspecified)	72*	.	.	25	.	85*	4	40	5
Cc1ccc(NC(=O)c2cnccn2)cc1S(=O)(=O)N1CCCCCC1	1	0	1	-2	0	.	.	.	.
CC(=O)Nc1ccc(OCc2cn(CC(=O)c3ccc(O)cc3)nn2)cc1	0	.	.	4	.	.	.	.	.
COc1ccc(Cc2nnc(NC(=O)CSc3ccccc3)s2)cc1	49*	6	-8	50*	0	8	0	3	7
COc1ccc(N2CC(C(=O)N[C@@H](C)C(=O)NCCc3ccccc3)CC2=O)cc1 (stereo partly specified)	62*	0	-4	-33	0	48*	-1	5	0
COc1ccc(/C=C/C(=O)c2ccc([N+](=O)[O-])o2)cc1OC	59*	0	10	42	2	47*	17*	49*	31*
COc1ccc(Cn2c(SCc3ccccc3C)nc3cc(OC)c(OC)cc3c2=N)cc1	52*	3	-3	9	9	71*	31*	47	34*
Nc1nc2c(ncn2[C@@H]2O[C@H](C(=O)N[C@H](Cc3ccccc3)C(=O)NCc3ccccc3)[C@@H](O)[C@H]2O)c(=O)[nH]1	1	.	.	-3	.	.	.	.	.
COC(=O)C1=C(C)N(Cc2ccccc2C(F)(F)F)C(=NCc2ccc(C(F)(F)F)cc2)NC1c1ccc(Cl)cc1 (stereo unspecified)	2	.	.	7	.	.	.	.	.
Brc1ccc(C2=CC(c3cccs3)n3ncnc3N2)cc1 (stereo unspecified)	164*	75*	-27	110*	75*	36	51*	62*	57*
NC(Cc1ccc(C(F)(F)F)cc1)c1csc(Nc2nccc(C(F)(F)F)n2)n1 (stereo unspecified)	61*	.	.	41	.	43*	20*	40	23*
COc1cc(NC(=O)COC(=O)c2ccccc2SCC(=O)N2CCCC2)cc(OC)c1	5	-1	-9	4	-1	.	.	.	.
CCOC(=O)c1[nH]ncc1CN1CCCC(C(=O)c2ccc(C(C)(C)C)cc2)C1 (stereo unspecified)	1	1	-13	-7	0	.	.	.	.
O=C(Nc1cccc(S(=O)(=O)N2CCCCC2)c1)c1ccc(Cl)nc1	13	10	-9	20	12	.	.	.	.
N=C1/C(=C\c2coc3ccccc3c2=O)C(=O)N=C2SC=CN12	148*	84*	-10	60*	116*	110*	118*	75*	75*
COc1ccccc1C(=O)NC(=S)Nc1ccc(N2CCN(C(=O)c3ccco3)CC2)cc1	4	3	-15	-4	-1	.	.	.	.
SMILES	TAAR1 ag	V1aR counter	OXTR potentiator	TAAR1 antag	OXTR agonist	TAAR1 ag conf	Ga16 nonsel ag	TAAR1 desens	Ga16 antag count
CCOC(=O)c1cn(Cc2ccccc2)c(C(=O)OC(C)(C)C)c1O	82*	28*	-19	68*	52*	73*	56*	70*	57*
COC(=O)C1=C(C)N(C)C(=NCc2ccc(C(F)(F)F)cc2)NC1c1ccc(F)cc1 (stereo unspecified)	20	.	.	20	.	.	.	.	.
CCCc1cc(=O)[nH]c(SCC(=O)c2ccc3c(c2)NC(=O)CO3)n1	54*	1	0	5	0	5	7	-2	6
NC(=O)CC(NC(=O)Cc1ccc(Br)cc1)c1ccc(N2CCc3ccccc3C2)c([N+](=O)[O-])c1 (stereo unspecified)	5	-1	-6	-10	-1	.	.	.	.
Cc1ccccc1Cn1c(C)nc2ccc([N+](=O)[O-])cc2c1=O	3	2	-2	-29	0	.	.	.	.
CC(=NNC(=O)c1ccncc1)c1ccc2ccccc2c1O	167*	.	.	76*	.	72*	153*	54*	78*
C[C@@H]1CN([C@@H](C)CO)C(=O)CCCn2nncc2CO[C@@H]1CN(C)S(=O)(=O)c1ccc(F)cc1	0	.	.	-1	.	.	.	.	.
